This is a sample that favours compounds with a hit; in the whole collection about 3.3% have one here.
rCAG binder – binders of r(CAG) RNA repeats, primary screen, biochemical, fluorescence | AID 651821, 2012 | inhibition, % at 3 µM | hit rate 1.3% among 370,000 | r(CAG) RNA repeat, TO-PRO-1 dye displacement fluorescence;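 active means inhibition above the plate cutoff, the mean of all test compounds on that plate plus 3 SD, cut at about 35% in these data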;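 further: 0% = DMSO alone and 100% = 100 µM mitoxantrone as full dye displacement; higher means more dye released from RNA so lower well fluorescence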
mABHD4 FP – ABHD4 inhibitors, primary screen, biochemical, fluorescence polarization, mouse; (Lyso)-N-acylphosphatidylethanolamine lipase (Mus musculus), Q8VD66; purified mABHD4, FP-Rh probe fluorescence polarization; inhibition, % at 8.92 µM; hit rate 0.54% among 370,000; AID 720543, 2013;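 active means inhibition exceeding the mean over every tested compound plus 3 SD, cut at about 30% in these data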;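 further: 0% = plate median of compound wells and 100% = S159A mutant with DMSO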
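Test system: mouse ABHD4 enzyme, wild type. Reagent: FP-Rh fluorescent activity-based probe, added after compound pre-incubation. Timing: pre-incubation 45 min, probe exposure 60 min, at 25 °C. Technique: FP readout, ex 525 nm / em 598 nm. Benchmarks: high control S159A mutant with DMSO, low control median of compound wells.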
SIAE inh – human SIAE inhibitors, primary screen, biochemical, fluorescence polarization, FP-Rh probe, 1536-well HTS; hit rate 0.69% among 370,000; inhibition, % at 9.66 µM; Sialate O-acetylesterase (Homo sapiens), Q9HAT2; AID 1053197, 2014; SIAE FP-Rh probe binding;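 active means inhibition above a cutoff: mean of compounds within the control limits plus 3 SD of those, cut at about 17% in these data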;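 further: 0% = plate median of compound wells and 100% = probe without SIAE protein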
Target sequence (Q9HAT2 whole entry, looked up): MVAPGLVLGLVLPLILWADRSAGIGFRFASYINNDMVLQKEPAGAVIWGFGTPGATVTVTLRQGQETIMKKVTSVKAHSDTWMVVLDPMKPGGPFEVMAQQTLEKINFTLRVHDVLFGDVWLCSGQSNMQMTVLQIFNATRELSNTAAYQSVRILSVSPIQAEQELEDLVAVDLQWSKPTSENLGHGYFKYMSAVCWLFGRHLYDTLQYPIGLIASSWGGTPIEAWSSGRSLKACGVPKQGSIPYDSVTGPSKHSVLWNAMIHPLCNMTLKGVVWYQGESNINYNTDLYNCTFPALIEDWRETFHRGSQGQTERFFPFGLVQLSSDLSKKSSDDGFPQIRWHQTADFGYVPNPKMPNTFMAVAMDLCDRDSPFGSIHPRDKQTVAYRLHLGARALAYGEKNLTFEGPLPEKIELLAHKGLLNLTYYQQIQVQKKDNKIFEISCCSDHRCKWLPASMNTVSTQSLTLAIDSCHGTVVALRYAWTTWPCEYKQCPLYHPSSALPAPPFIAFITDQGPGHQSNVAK
PRMT1 inh – PRMT1 methyltransferase inhibitors, primary screen, biochemical, fluorescence polarization; hit rate 1.3% among 370,000; recombinant PRMT1, activity-based probe fluorescence polarization; Protein arginine N-methyltransferase 1 (Homo sapiens), Q99873; inhibition, % at 2.79 µM;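 active means inhibition above about 21% made by adding two undisclosed values, limit read from the data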
TCR-CD3 inh – inhibitors of human TCR-CD3 interaction, primary screen, biochemical, fluorescence, TAMRA-labeled TCR probe | inhibition, % at 9.4 µM | hit rate 0.37% among 360,000; in the data active means inhibition above about 19%;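 further: recombinant mutant TCR 2C K166C tagged with TAMRA read by polarization; 0% = receptor in buffer alone and 100% = receptor with positive control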
ABHD4 confirm – ABHD4 inhibitors, retest, confirmation, biochemical, fluorescence polarization, mouse; hit rate 55% among 1,800; inhibition, % at 8.92 µM; AID 720658, 2013; purified mABHD4, FP-Rh probe fluorescence polarization; shares compounds with mABHD4 FP;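 active means mean inhibition across replicates above the hit cutoff set in the primary screen, cut at about 30% in these data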;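 further: 0% = wild-type ABHD4 with DMSO and 100% = catalytically dead S159A mutant with DMSO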
An asterisk follows results filed as active; i = inactive; nt = no result shown.

SMILES | rCAG binder | mABHD4 FP | SIAE inh | PRMT1 inh | TCR-CD3 inh | ABHD4 confirm
CCOc1ncccc1C(=O)N(C)CC(=O)Nc1ccc(C)cc1 | 2 | -1 | -8 | -4 | 8 | nt
Cc1c(/C=C(\CC(=O)O)c2nc3ccccc3s2)cc(C#N)n1C | 10 | 1 | -2 | 2 | -4 | nt
CC1(C(=O)NS(=O)(=O)Cc2ccccc2C(F)(F)F)CCN1C(=O)c1ccccc1 (stereo unspecified) | 8 | 5 | 6 | 0 | 6 | nt
N=C(N)SCc1cn(-c2ccccc2)nc1-c1ccc(Br)cc1 | 27 | 36* | -2 | 0 | 4 | 60*
CCc1ccccc1N(CC(=O)N1CCCCC1)S(=O)(=O)c1ccccc1 | -5 | -3 | 7 | 0 | 5 | nt
O=C(CC(C(=O)O)c1ccc(F)cc1)c1ccc(Cl)cc1 (stereo unspecified) | 4 | 7 | 5 | 1 | -8 | nt
Cc1cccc2c(N=Nc3ccc(S(=O)(=O)Nc4cccc(Cl)c4)cc3[N+](=O)[O-])c(O)[nH]c12 | 24 | 43* | 3 | 1 | 3 | -43
c1ccc2sc(NN=C3CCCCCC3)nc2c1 | 9 | 36* | 2 | 3 | -2 | 30*
COC(=O)C1CN(Cc2cn(Cc3ccc(OC)cc3)nn2)CCS(=O)(=O)N1Cc1ccc(Cl)cc1 (stereo unspecified) | 2 | -3 | -2 | 1 | nt | nt
CCN(Cc1cn(Cc2ccccc2)nn1)S(=O)(=O)c1ccc(F)cc1Br | 1 | 5 | 4 | -4 | nt | nt
NC(=S)NN=Cc1nccc2c(C(F)(F)F)cccc12 | 7 | 31* | 6 | -1 | -3 | 32*
COc1ccc(-n2c(SCC(=O)N(CC(C)C)CC(C)C)nnc2-c2ccncc2)cc1 | -3 | -1 | -8 | -1 | nt | nt
CCc1ccccc1NC(=O)CC(=O)Nc1ccccc1CC | -1 | 3 | -9 | 0 | -1 | nt
CC(C)(C)c1ccc(S(=O)(=O)/N=C2\C=C(NS(=O)(=O)c3ccccc3)C(=O)c3ccccc32)cc1 | 59* | 36* | 6 | -6 | -2 | 60*
c1ccc2cc3[nH]c(CNc4nc(N5CCOCC5)nc5c4ncn5-c4ccsc4)nc3cc2c1 | nt | 25 | 8 | -4 | nt | nt
CN(C1=C(NC(=O)c2ccc(Cl)cc2)C(=O)c2ccccc2C1=O)c1ccccc1 | 5 | 56* | 1 | 3 | -4 | 71*
COC(=O)C[C@H]1CC[C@H]2[C@H](COc3ccc(NS(=O)(=O)c4ccccc4C)cc3C(=O)N2C)O1 | 5 | 6 | 2 | 1 | nt | nt
O=C(/C=C/c1ccc([N+](=O)[O-])cc1)c1ccccc(=O)c1O | 17 | 43* | 14 | 15 | 2 | 12
O=C(CN1CCc2onc(-c3ccc(-n4cc(C5=CCCCC5)nn4)cc3)c2C1=O)N1CCOCC1 | 3 | -8 | -7 | 4 | nt | nt
Cc1cc(C)n(CC(=O)Nc2ccc3c(c2)OCO3)c(=O)c1C#N | -1 | 31* | 4 | -1 | 2 | -8
COc1cc(C2NCC(c3ccc(Cl)cc3Cl)c3c2[nH]c2ccccc32)cc(OC)c1OC (stereo unspecified) | 13 | 44* | 0 | -3 | -5 | 59*
CCOc1ccc2[nH]c3c(N4CCc5ccccc5C4)ncnc3c2c1 | 5 | 35* | 16 | -6 | -3 | 53*
CCOC(=O)Cc1csc(NC(=O)NC2(C(F)(F)F)Oc3cc(Cl)c(Cl)cc3O2)n1 | 1 | 30* | -1 | 9 | 6 | 13
CCCc1ccc(C2C3=C(CC(C)(C)CC3=O)NC3=C2C(=O)c2ccccc23)cc1 (stereo unspecified) | 4 | 39* | 4 | 19 | -9 | 57*
Cc1cc(C)n2c(Nc3ccc4c(c3)OCCO4)c(-c3cc4ccccc4o3)nc2n1 | 14 | 18 | 11 | 3 | -9 | nt
SMILES | rCAG binder | mABHD4 FP | SIAE inh | PRMT1 inh | TCR-CD3 inh | ABHD4 confirm
CCCCCCN1CCS(=O)(=O)N(Cc2ccccc2)C(C(=O)OC)C1 (stereo unspecified) | -3 | 2 | -2 | 0 | nt | nt
Cc1ccc(F)c(S(=O)(=O)NC(=O)C2(C)CCN2C(=O)Cc2ccc(C(C)(C)C)cc2)c1 (stereo unspecified) | 32 | -3 | 7 | 0 | 0 | nt
COC(=O)c1ccc(Cn2ccc3ccc(-c4ccc5ccn(C(=O)c6ccccc6C)c5c4)cc32)cc1 | 7 | -4 | 3 | -3 | nt | nt
CCCN1C(=O)SC(CC(=O)Nc2ccc(C)cc2)C1=O (stereo unspecified) | 2 | 0 | -3 | 10 | -1 | nt
O=[N+]([O-])c1ccc(Sc2nc3ccccc3o2)c([N+](=O)[O-])c1 | 1 | 3 | 1 | 5 | 1 | nt
O=C(c1cc(Cl)cc(Cl)c1)N1CCC(Oc2cccnc2)CC1 | -2 | 1 | 5 | -2 | nt | nt
COc1ccccc1C(=O)n1ccc2ccc(-c3ccc4ccn(Cc5ccc(C#N)cc5)c4c3)cc21 | 16 | -6 | -3 | -2 | nt | nt
CC(C)C(=O)N1CC[C@H]2[C@H](CCCN2Cc2ccc(F)cc2)C1 | 1 | -9 | 0 | 6 | nt | nt
CCOC(=O)c1c(C)[nH]c(O)c1C=Nc1ccc(Cl)cc1 | -1 | 59* | 1 | 6 | 12 | 8
Oc1ccc(N=Nc2ccccc2-c2nn[nH]n2)c(O)c1 | 79* | 68* | 16 | 19 | 2 | 71*
Oc1cc2c(cc1O)C1c3ccc(O)c(O)c3OCC1(O)C2 (stereo unspecified) | 1 | 30* | 0 | 55* | 132* | 23
c1ccc(Cn2c(SCC3CCC3)nnc2-c2cccnc2)cc1 | -1 | 3 | 1 | 1 | nt | nt
O=c1c2ccccc2nc(COc2ccccc2)n1/N=C/c1ccc(O)c(O)c1 | 16 | 36* | -2 | 0 | 17 | 11
CCN(CC)c1ccc(N=Cc2ccc(N(CC)CC)cc2O)cc1 | 7 | 39* | 6 | 24* | -2 | 19
C=CCCC1(CCC)C(=O)/C(=C(\O)c2ccccc2)C(=O)C(CCC)=C1OC (stereo unspecified) | 10 | 4 | 3 | -2 | nt | nt
CCCCCCCCCCCCCCCC(O)C[N+](C)(C)CCO (stereo unspecified) | 7 | 38* | 1 | -2 | -5 | 51*
COc1ccc(-c2c(C(=O)c3ccc(Br)cc3)[nH]c(N)c2C(=O)NCCc2c[nH]c3ccccc23)cc1OC | 12 | 33* | 8 | 1 | 3 | 24
O=C(c1cc(-c2ccccc2)on1)N1CCC(Oc2cccnc2)CC1 | -3 | 6 | 1 | -2 | nt | nt
COc1ccccc1-c1ccc(/C=C2/C=C(C)OC2=O)o1 | 24 | 18 | 3 | 19 | 1 | nt
CCN(Cc1ccccc1)C(=O)COC(=O)c1cc(S(=O)(=O)Nc2ccccc2OC)ccc1O | 13 | 31* | -7 | 1 | 3 | 44*
Nc1cc2c(cc1Br)[nH]c(=O)c1ccccc12 | 13 | 31* | -3 | 3 | 1 | 31*
COc1ccccc1C1C(C(=O)c2cc3ccccc3o2)=C(O)C(=O)N1c1cc(C)on1 (stereo unspecified) | 34 | 19 | 2 | 6 | -15 | nt
COC(=O)C1CN(C2CCCC2)CCS(=O)(=O)N1Cc1cn(Cc2ccc(C)cc2)nn1 (stereo unspecified) | 4 | 5 | -1 | 2 | nt | nt

From PubChem
